# Compound activity from PubChem.
# Mot1-301 SUMO = blocks SUMOylation pathway, rescuing yeast Mot1-301 growth; AID 2716; growth rescue, % at 18.8 µM; 320,000 tested, 1% active; S. cerevisiae Mot1-301 growth rescue, ATP luminescence, 38.5C; percent above DMSO median, 100 means doubled;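 active means every valid replicate shows activation above 250% relative to neutral control wells; inactive means the rest, any valid replicate at or below 250%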
# Statin myotox sup = protects C2C12 myotubes from simvastatin toxicity. ATP luminescence, 48 h; scaled: DMSO 0, geranylgeraniol control 100. rescue of ATP level, % at 7.49 µM. 330,000 tested, 0.78% active. AID 602340;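 active means mean ATP rescue above about 67%, or every replicate alone reaching that limit, limit read from the data, passing the limit was not always enough; inconclusive means no clear call, values can overlap the other calls; inactive means mean under the limit and some replicate under it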;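 further: myotubes were challenged with 10 µM simvastatin during compound exposure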
# Cneo AK release = causes C. neoformans cell lysis; AID 651654; 360,000 tested, 0.2% active; adenylate kinase release luminescence, 4 h; normalised: neutral wells 0, clomiphene wells 100; lysis activity, % at 15 µM;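 active means mean lysis activity across replicates of at least 80%, whatever share of replicates individually reach that level; inactive means mean lysis activity below 80%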
#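 read-out = cell lysis signal | test system = log-phase Cryptococcus neoformans yeast cells | input = cells at 5 × 10^6 per mL | medium = fresh YPD growth medium | signal = luminescent adenylate kinase detection reagent | timing = 4 h at 37 °C static, read 1 h later | dosing = single dose | controls = Clomiphene as positive lysis control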
# Mot1 SUMO dose = SUMO pathway inhibitors in yeast Mot1-301 growth; shares compounds with Mot1-301 SUMO; S. cerevisiae Mot1-301 galactose growth, ATP luminescence, 24 h; -100 = growth of slx-deleted rescue strain; growth activity, percent, % at 42 µM; 2,300 tested, under 10 active;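 active means Signal drops as the depositor expects, and the fitted half-maximal dose is no more than ten times the top valid tested dose; inconclusive means Poor fit, or a flat curve whose signal drops by 30% to 70%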;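 further: more negative values mean stronger growth rescue toward the control strain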
# Hits are given with their value; - = inactive; ? = inconclusive; . = no result given; + = active, no number. This is a sample that favours compounds with a hit; in the whole collection about 1.5% have one here.
SMILES,Mot1-301 SUMO,Statin myotox sup,Cneo AK release,Mot1 SUMO dose
CCOC(=O)N1CCN(c2cc3[nH]c(=S)[nH]c3cc2F)CC1,399.7,-,-,-
C[C@H]1CCCCO[C@H](CN(C)S(=O)(=O)c2ccc(Cl)cc2)[C@@H](C)CN([C@@H](C)CO)C(=O)c2cc(NC(=O)c3ccccc3)ccc2O1,.,.,-,.
COc1cc(OC)cc(-c2ncc3ccccn23)c1,-,-,-,.
C[C@H]1CCCCO[C@@H](CN(C)Cc2ccc3c(c2)OCO3)[C@@H](C)CN([C@@H](C)CO)C(=O)c2cc(NC(=O)CCC(F)(F)F)ccc2O1,.,.,-,.
COc1ccc(N2CC(C(=O)N3CCc4ccccc43)CC2=O)cc1 (configuration not stated),449.9,-,-,-
COC(=O)[C@]1(Cc2ccccc2)N=C(c2ccc(OCCCO)cc2)O[C@@H]1c1ccccc1N=[N+]=[N-],.,.,-,.
Cc1noc(C)c1NC(=O)Nc1ccc2c(c1)C(=O)N([C@H](C)CO)C[C@@H](C)[C@@H](CN(C)CC1CCCCC1)O2,.,-,-,.
CC1(OC(=O)CCc2ccccc2)C(=O)C=C2C=C(c3ccc(C#N)cc3)N(C3CCCC3)C=C2C1=O (configuration not stated),645,-,-,-
COCCCn1c2nc3ccccc3nc2c2c(=O)n(Cc3ccc(Cl)cc3)cnc21,425.4,-,-,-
COc1ccc(/C=C/C(=O)N2CCC(C(N)=O)CC2)cc1S(=O)(=O)N1CCOCC1,714,-,-,-
C[C@@H]1CCCCO[C@@H](CN(C)C(=O)Cc2ccccc2)[C@H](C)CN([C@H](C)CO)C(=O)c2cc(NC(=O)CCC(F)(F)F)ccc2O1,.,-,-,.
C=CCNC(=O)NC(=O)COC(=O)/C(C#N)=C/c1cc(C)n(CC(C)C)c1C,+,-,-,-
CC(C)NC(=O)NCC[C@H]1CC[C@H](NS(=O)(=O)c2ccc(-c3ccccc3)cc2)[C@H](CO)O1,.,-,-,.
COc1ccc(S(=O)(=O)Nc2ccc3c(c2)C(=O)N([C@H](C)CO)C[C@H](C)[C@H](CN(C)C(=O)Nc2ccc(C(F)(F)F)cc2)OCCCC[C@@H](C)O3)cc1,.,.,-,.
CC(=O)c1cccc(CN2CCCC(N3CCN(c4ccccc4F)CC3)C2)c1 (configuration not stated),796,-,-,-
CO[C@H]1CN(C)C(=O)c2cc(NS(=O)(=O)CC(F)(F)F)ccc2OC[C@H](C)N(Cc2ccccn2)C[C@H]1C,.,-,-,.
O=c1oc2cc(OCc3c(F)c(F)c(F)c(F)c3F)ccc2cc1-c1ccccn1,-,.,.,.
C[C@@H]1CCCCO[C@H](CN(C)S(=O)(=O)c2ccc(F)cc2)[C@@H](C)CN([C@H](C)CO)C(=O)c2cc(NS(C)(=O)=O)ccc2O1,.,-,-,.
Cn1c(N/N=C/c2cc3ccccc3nc2Cl)nc2ccccc21,-,.,.,.
C[C@@H]1CN([C@@H](C)CO)C(=O)c2cc(NC(=O)NC3CCCCC3)ccc2O[C@@H](C)CCCCO[C@H]1CN(C)Cc1ccc(C(F)(F)F)cc1,.,.,-,.
COc1ccccc1CNC(=O)C[C@H]1CC[C@@H]2[C@H](COC[C@@H](O)CN2C(=O)Nc2ccc(F)cc2)O1,.,-,-,.
CCCCC(O)(c1ccc(F)cc1)C(CN1CCOCC1)c1ccc(Cl)cc1 (configuration not stated),536.5,-,-,-
COc1ccc(NC(=O)N(C)C[C@H]2Oc3ccc(NC(=O)CCN4CCOCC4)cc3CC(=O)N([C@H](C)CO)C[C@@H]2C)cc1,.,-,-,.
C[C@@H]1CN([C@@H](C)CO)C(=O)c2cc(NC(=O)Nc3ccc4c(c3)OCO4)ccc2O[C@@H]1CN(C)CC1CCCCC1,.,-,-,.
O=S1(=O)CC(N2CCCCC2)C(N2CCCCC2)C1 (configuration not stated),366,.,-,-
SMILES,Mot1-301 SUMO,Statin myotox sup,Cneo AK release,Mot1 SUMO dose
C[C@H]1CN([C@@H](C)CO)C(=O)Cc2cc(NS(=O)(=O)c3cn(C)cn3)ccc2O[C@H]1CN(C)Cc1ccc(-c2ccccc2)cc1,.,-,.,.
O=S(=O)(c1cccc(-c2nnc(-c3ccc(Br)cc3)o2)c1)N1CCCCCC1,-,-,-,.
Cc1cc2nc(SCCOC(=O)Nc3ccccc3)nc(C)c2cc1C,-,.,-,.
CCOc1ccc(NC(=O)Nc2ccc3nsnc3c2)cc1,+,-,-,-
COc1cc(/C=C2\NC(=S)N(C)C2=O)ccc1OCc1ccccc1F,-,-,-,.
CCCCn1c(/C=N/Nc2nc3ccccc3[nH]2)nc2ccccc21,418.1,.,.,-
C[C@@H]1CN([C@@H](C)CO)C(=O)c2cc(NC(=O)Nc3ccccc3)ccc2O[C@@H](C)CCCCO[C@H]1CN(C)C(=O)CCC(F)(F)F,.,.,-,.
COc1ccc(-n2cccc2C=O)cc1OC,-,-,-,.
CC1(C)CC(=O)C(C=NCCN2CCN(CC(=O)Nc3ccc(Cl)cc3)CC2)=C(O)C1,-,.,.,.
C/C(=N\NC(=O)c1ccc(Cl)cc1)c1cccnc1,714,-,-,-
CCCNC(=O)Nc1ccc2c(c1)C(=O)N(C)C[C@H](OC)[C@@H](C)CN(C(C)=O)[C@H](C)CO2,.,-,-,.
O=C(CN1CCN(Cc2ccc(F)cc2)CC1)NCc1ccccc1,650.8,-,-,-
C[C@H](CO)N1C[C@H](C)[C@H](CN(C)C)Oc2cc(C3=CCCC3)ccc2S1(=O)=O,.,-,-,.
COC(=O)C1CN(C(=O)C(C)Oc2ccc(F)cc2)c2ccccc2O1 (configuration not stated),748.4,-,-,-
O=C1CC(C(=O)N2CCCc3ccccc32)CN1c1ccc(F)cc1 (configuration not stated),-,-,-,.
CO[C@H]1CN(C)C(=O)c2cc(NC(=O)c3ccc(F)cc3)ccc2OC[C@@H](C)N(C(=O)CN(C)C)C[C@@H]1C,.,-,.,.
CC(C)[C@H](NC(=O)c1ccc(Cl)cc1)C(=O)Nc1cccc(S(=O)(=O)N2CCOCC2)c1,.,-,-,.
C[C@H](CO)N1C[C@H](C)[C@@H](CN(C)C(=O)Nc2ccccc2)Oc2ncc(-c3ccccc3)cc2C1=O,.,-,-,.
CCCCn1c(/C=C/c2ccco2)nc2ccccc21,-,.,.,.
Cc1nnc(NC(=O)CSc2nc3ccccc3[nH]2)s1,-,.,.,.
O=C(Nc1cccc(Cl)c1)N[C@H]1CC[C@H](CCNC(=O)C2CCCCC2)O[C@H]1CO,.,-,-,.
Cc1ccc(O)c(N=NC2=C(O)CC(C)(C)CC2=O)c1,-,-,-,.
C[C@@H]1CCCCO[C@H](CN(C)S(=O)(=O)c2ccc(Cl)cc2)[C@H](C)CN([C@H](C)CO)C(=O)c2cc(N(C)C)ccc2O1,.,-,-,.
COc1ccc(NS(=O)(=O)c2cccc(C(=O)NCCCn3ccnc3)c2)cc1,451.5,-,-,-
CC(C)NC(=O)N(C)C[C@H]1Oc2ncc(C#CC3CCCC3)cc2C(=O)N([C@@H](C)CO)C[C@H]1C,.,-,-,.
SMILES,Mot1-301 SUMO,Statin myotox sup,Cneo AK release,Mot1 SUMO dose
N#C/C(=N\Nc1cccc(F)c1)C(=N)N1CCCCCC1,605.3,.,.,-
O=C(C[C@H]1C=C[C@@H](NC(=O)C2CCOCC2)[C@H](CO)O1)NCc1ccncc1,.,-,-,.
CCOC(=O)CS(=O)(=O)c1ccc2ccccc2c1,955,-,-,-
O=C(COC(=O)CSc1ccc([N+](=O)[O-])cc1)NC1CCCCCCC1,460.5,-,-,-
OC(COc1ccccc1)CN1CCN(Cc2ccc3c(c2)OCO3)CC1 (configuration not stated),-,.,.,.
CC(=O)N(C)C[C@H]1Oc2ncc(C3=CCCC3)cc2C(=O)N([C@@H](C)CO)C[C@H]1C,.,-,-,.
Cc1cc2c(cc1C)-c1nnc(-c3ccc4ccccc4n3)n1C(C)(C)C2,644,.,.,-
